The text below walks through data of the array DNA melting data of Ke et al. (doi:10.1101/2024.01.08.574731).

Data set [1] in a line: folding enthalpy; higher = less favourable; fluorescence melt of hairpins on a sequencing array, two-state fit. As to conditions: sodium 0.088 M. In short, it runs like this:
(§1)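 On a sequenced MiSeq flow cell, library hairpins with annealed Cy3 and quencher oligos were imaged for Cy3 fluorescence in 2.5 °C steps up to 60 °C, in 50 mM Na-HEPES pH 8.0, 25 mM NaCl. Normalisation used pre-quench Cy3 and control constructs. Bootstrapped two-state fits gave melting temperature and folding enthalpy, combined by inverse variance across four replicates and with fitted temperatures raised by 9.35 °C to match UV melts.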

Data set [2] can be described thus: melting temperature; fluorescence melt of hairpins on a sequencing array, two-state fit, raised by 9.35 °C to match UV melts. The conditions noted are these: sodium 0.088 M. The procedure, abridged: as §1

For GGGTTTGGAAACGAACTC (.(((.(....).))).), the folding enthalpy in data set [1] was -24 kcal/mol. Also, the Tm in data set [2] was determined as 32.4 °C.
For GGTAAAACGAAAGTTACC (((..(((....)))))) the same measures were -19.1 kcal/mol and 37.3 °C.
For the sequence GGTAAACGAAAGTTAACC (((.(((....))).))), the folding enthalpy in data set [1] was -30.5 kcal/mol. In data set [2], the Tm amounted to 43.2 °C.
For GGTAAAGCGAAAGCTACC (((..(((....)))))) the same measures were -19 kcal/mol and 44.8 °C.
Take GGTAAAGGAAACCTTACC (((((.(....).))))): the folding enthalpy in data set [1] was -22 kcal/mol. The Tm in data set [2] was 35.5 °C.
As for GGTAAAGGAAACTTTACC (((((((....))))))), in data set [1], the folding enthalpy is -47.8 kcal/mol. Also, the Tm in data set [2] turned out to be 52.1 °C.
For the sequence GGTAACGAAAGTTCAACC ((((((....)))..))), in data set [1], the folding enthalpy is -11 kcal/mol. In data set [2], the Tm is 27.7 °C.
Take GGTAACGAAAGTTGACC ((((((....))).))): the folding enthalpy in data set [1] is -20.6 kcal/mol. Further, the Tm in data set [2] stood at 39.2 °C.
For GGTAACGAAAGTTGTACC ((((((....)))..))), in that order: -17.5 kcal/mol and 34.8 °C.
For GGTAACGCGAAAGCGACC (((..(((....)))))), the folding enthalpy in data set [1] was -14.1 kcal/mol. Besides, the Tm in data set [2] amounted to 40.9 °C.
For GGTAACGGAAACATTACC (((((.(....).))))), in that order: -21.2 kcal/mol and 31.5 °C.
For GGTAACGGAAACGCTACC ((((.((....)).)))), the folding enthalpy in data set [1] is -29.7 kcal/mol. In data set [2], the Tm worked out at 43.7 °C.
Regarding GGTAAGAAATTACC (((((....))))), the folding enthalpy in data set [1] was -16 kcal/mol. For the same sequence, in data set [2], the Tm is 34.3 °C.
GGTAAGCGAAAGCTACC (((.(((....)))))): the folding enthalpy in data set [1] is -26.7 kcal/mol. Moreover, in data set [2], the Tm was determined as 55 °C.
For GGTAAGGGAAACCTCACC (((.(((....))).))), in that order: -21.9 kcal/mol and 34.7 °C.
As to GGTAATCGAAAGATGACC (((.(((....))).))), the folding enthalpy in data set [1] was -33.9 kcal/mol. Moreover, in data set [2], the Tm came out at 47.5 °C.
As to GGTAATGGAAACACTACC ((((.((....)).)))), the folding enthalpy in data set [1] is -15.4 kcal/mol. Further, the Tm in data set [2] turned out to be 30.1 °C.
For the sequence GGTACCGAAAGGTAAACC ((((((....)))..))), in data set [1], the folding enthalpy was -16.2 kcal/mol. Moreover, in data set [2], the Tm came to 40.5 °C.
For the sequence GGTACCGAAAGGTACACC ((((((....)))..))), the folding enthalpy in data set [1] is -9.32 kcal/mol. Further, the Tm in data set [2] stood at 51.7 °C.
With GGTACCGAAAGGTTAACC ((((((....)))..))), the folding enthalpy in data set [1] is -17.3 kcal/mol. In addition, the Tm in data set [2] was 38.6 °C.
For GGTACCGAAAGGTTCACC ((((((....)))..))), in that order: -13.6 kcal/mol and 34.4 °C.
For GGTACCGGAAACGGCACC (((.(((....))).))) the same measures were -29.9 kcal/mol and 52.5 °C.
GGTACGGGAAACCATACC ((((.((....)).)))): in data set [1], the folding enthalpy was -28.2 kcal/mol. Besides, in data set [2], the Tm amounted to 36.7 °C.
For GGTACGGGAAACCGCACC (((.(((....))).))) the same measures were -28.6 kcal/mol and 50.5 °C.
For GGTAGACGAAAGTCAACC (((.(((....))).))), in that order: -26.3 kcal/mol and 51.5 °C.
GGTAGACGAAAGTCACC (((.(((....)))))): in data set [1], the folding enthalpy was -23.6 kcal/mol. Further, in data set [2], the Tm turned out to be 50.8 °C.
GGTAGACGAAAGTCGACC (((.(((....))).))): the folding enthalpy in data set [1] is -39.1 kcal/mol. The Tm in data set [2] worked out at 58.1 °C.
Consider GGTAGATCGAAAGATACC (((..(((....)))))), for which the folding enthalpy in data set [1] was -19 kcal/mol. Moreover, in data set [2], the Tm came out at 33.1 °C.
As for GGTAGCCGAAAGGCACC (((.(((....)))))), the folding enthalpy in data set [1] is -18.7 kcal/mol. Also, in data set [2], the Tm is 57.5 °C.
Regarding GGTAGCGAAAGCTAGACC ((((((....)))..))), in data set [1], the folding enthalpy was -14.3 kcal/mol. In data set [2], the Tm was 40.1 °C.
In the case of GGTAGCGAAAGCTCACC ((((((....))).))), the folding enthalpy in data set [1] is -16.8 kcal/mol. Moreover, the Tm in data set [2] came out at 48.2 °C.
For GGTAGCGAAAGCTCGACC ((((((....)))..))), the folding enthalpy in data set [1] is -15.1 kcal/mol. The Tm in data set [2] was determined as 34.6 °C.
For GGTAGCGAAAGCTTCACC ((((((....)))..))), in that order: -13.8 kcal/mol and 34.4 °C.
For GGTAGCTCGAAAGAGACC (((..(((....)))))) the same measures were -11.7 kcal/mol and 28.3 °C.
As for GGTAGGCGAAAGCCCACC (((.(((....))).))), in data set [1], the folding enthalpy was -17.1 kcal/mol. In addition, the Tm in data set [2] was 51.9 °C.
On to GGTAGGGAAACCTACC ((((((....)))))), for which the folding enthalpy in data set [1] was -38.5 kcal/mol. Further, in data set [2], the Tm is 54.6 °C.
